XBP1 UPR activ – adaptive UPR (XBP1) activation. CHO-XBP1 luciferase reporter, IRE1-XBP1 UPR activation, luminescence; percent of tunicamycin response, DMSO as zero. activation, % at 20 µM. 330,000 tested, 0.33% active;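 active = versus positive control, 20 µM dose yields 30% or more activation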;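 also: 100% = tunicamycin at 10 µg/mL and 0% = DMSO only wells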
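Test system: CHO-XBP1 luciferase reporter cells | Buffer or medium: Serum-containing F12 medium, 10% FBS | Schedule: 6 h compound exposure at 37 °C, 5% CO2 | Detection: Steady-Glo luciferase glow luminescence, 10 min after reagent addition | Read-out basis: Activation, % of tunicamycin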
CHOP inhibitor – inhibitors of CHOP induction in ER stress response; CHO-K1 CHOP-promoter luciferase, tunicamycin-induced, 15-18 h; inhibition, % at 10 µM; 220,000 tested, 3.8% active; AID 2732;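 active = compounds that reduced the stress-induced luciferase reporter signal by more than about 70% of percent inhibition, limit read from the data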;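 also: 0% = tunicamycin plus vehicle and 100% = wells without tunicamycin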
697 NFkB inh – lowers PMA/ionomycin-induced NF-kB signal in 697 B cells | 697 B-cell NF-kB luciferase reporter, 16 h | inhibition, % at 4 µM | 330,000 tested, 0.33% active; in the data active = inhibition above about 35%
Jurkat NFkB inh – inhibitors of the PMA/ionomycin-induced NF-kB reporter in Jurkat cells | PMA/ionomycin-induced NF-kB luciferase reporter, luminescence | inhibition, % at 4 µM | 330,000 tested, 0.53% active | AID 435003; in the data active = inhibition above about 50%
UPR CHOP act – apoptotic UPR (CHOP) activation | CHO-CHOP luciferase reporter, luminescence; percent of tunicamycin response over DMSO baseline | activation, % at 10 µM | 330,000 tested, 0.34% active;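 active = at 10 µM dose, activation of 40% or more, normalized to positive control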;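 also: 100% = tunicamycin at 10 µg/mL and 0% = DMSO alone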
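System: CHO-CHOP luciferase reporter cell line | Buffer or medium: F12 medium containing 10% fetal bovine serum | Doses: One dose, 10 µM in 0.5% DMSO | Times: 6 h compound exposure at 37 °C after overnight seeding | Signal: Luciferase luminescence | Read-out: % activation vs tunicamycin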
Jurkat NFkB conf – lowers PMA/ionomycin-induced NF-kB signal in Jurkat cells. Jurkat NF-kB luciferase, 16 h. inhibition, % at 4 µM. shares compounds with Jurkat NFkB inh. 2,700 tested, 27% active. AID 435020;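 active = inhibition reaching about 45% at 4 µM in either replicate, limit read from the data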;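 also: plate controls were PMA/ionomycin stimulated DMSO wells for no effect and unstimulated DMSO wells for full effect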
Starred values were filed as active, the others as inactive. Only a selection was taken, and hits are over-represented in it overall.

Results for Cc1cccc(NC(=O)CCS(=O)(=O)c2cccc3nonc23)c1C ?
XBP1 UPR activ: 5; 697 NFkB inh: 27; Jurkat NFkB inh: -12; UPR CHOP act: 2

How did CCC(C)Sc1nc2c(cnn2-c2ccc(C)cc2)c(=O)[nH]1 (centres undefined) do in these assays?
XBP1 UPR activ: 7; CHOP inhibitor: 27; 697 NFkB inh: -22; Jurkat NFkB inh: -8; UPR CHOP act: -1

Results for O=C(OCC(=O)N1CCN(c2ccccc2)CC1)c1cc(Cl)ccc1[N+](=O)[O-] ?
XBP1 UPR activ: -1; 697 NFkB inh: 7; Jurkat NFkB inh: 13; UPR CHOP act: 1

What do the screens show for `Cc1ccc(C(=O)Nc2cc3ccccc3oc2=O)cc1`?
XBP1 UPR activ: -7; CHOP inhibitor: 104*; 697 NFkB inh: 1; Jurkat NFkB inh: 79*; UPR CHOP act: -8; Jurkat NFkB conf: 77*

How did O=C(c1ccc(F)cc1F)C1CCN(c2ccc([N+](=O)[O-])cn2)CC1 do in these assays?
XBP1 UPR activ: -4; CHOP inhibitor: 30; 697 NFkB inh: -44; Jurkat NFkB inh: 86*; UPR CHOP act: 0; Jurkat NFkB conf: 29

What do the screens show for `CSCCOC(=O)c1[nH]c2c(c1C)C(=O)CC(c1ccco1)C2` (centres undefined)?
XBP1 UPR activ: 5; 697 NFkB inh: -3; Jurkat NFkB inh: 58*; UPR CHOP act: 2; Jurkat NFkB conf: 2

What do the screens show for `CCOC(=O)c1c(N)sc(C(=O)Nc2ccccc2F)c1C`?
XBP1 UPR activ: -1; CHOP inhibitor: -19; 697 NFkB inh: -175; Jurkat NFkB inh: -186; UPR CHOP act: 2; Jurkat NFkB conf: -146

Results for CCOc1ccc(N(CC(=O)Nc2ccccc2C)S(=O)(=O)c2c(C)noc2C)cc1 ?
XBP1 UPR activ: 0; 697 NFkB inh: -62; Jurkat NFkB inh: 58*; UPR CHOP act: -2; Jurkat NFkB conf: 46*

How did COc1cc(-c2noc(C)c2C(=O)NCCCn2ccnc2)cc(OC)c1OC do in these assays?
XBP1 UPR activ: -3; 697 NFkB inh: 13; Jurkat NFkB inh: -2; UPR CHOP act: -1

Results for CN(C)CCCO[C@@H]1[C@H]2OC(C)(C)O[C@H]2O[C@@H]1[C@H](O)CO ?
XBP1 UPR activ: -4; 697 NFkB inh: 7; Jurkat NFkB inh: -4; UPR CHOP act: 0

What do the screens show for `CCCCN1/C(=C/c2cccc[n+]2C)Sc2cc(NC(C)=O)ccc21`?
XBP1 UPR activ: -4; 697 NFkB inh: 6; Jurkat NFkB inh: -9; UPR CHOP act: -2

How did COc1cc(NC(=O)c2cc(-c3ccc4c(c3)OCO4)on2)cc(OC)c1OC do in these assays?
XBP1 UPR activ: 3; 697 NFkB inh: 4; Jurkat NFkB inh: 66*; UPR CHOP act: 2; Jurkat NFkB conf: 25

Results for O=C(NCCc1ccccc1)C1CCN(C(=O)c2ccc([N+](=O)[O-])cc2)CC1 ?
XBP1 UPR activ: -2; CHOP inhibitor: -5; 697 NFkB inh: -3; Jurkat NFkB inh: 4; UPR CHOP act: 1

Results for CN1C2=CC=CC=CC2=[N+](C)C12C([N+](=O)[O-])=CC(=[N+]([O-])[O-])C=C2[N+](=O)[O-] (centres undefined) ?
XBP1 UPR activ: -1; CHOP inhibitor: -36; 697 NFkB inh: -80; Jurkat NFkB inh: 73*; UPR CHOP act: 0; Jurkat NFkB conf: 19

How did Clc1ncccc1-c1nnn(-c2ccccc2)n1 do in these assays?
XBP1 UPR activ: -1; CHOP inhibitor: -13; 697 NFkB inh: -148; Jurkat NFkB inh: -138; UPR CHOP act: 3

Results for CN(C)c1cccc(C(=O)OCCCC(=O)c2ccc(F)cc2)c1 ?
XBP1 UPR activ: -3; 697 NFkB inh: 18; Jurkat NFkB inh: 4; UPR CHOP act: 2

Results for CCOc1ccc(S(=O)(=O)N2CCN(C(=O)CCC(=O)N3CCOCC3)CC2)cc1 ?
XBP1 UPR activ: -2; 697 NFkB inh: -25; Jurkat NFkB inh: 5; UPR CHOP act: 0

What do the screens show for `CCOC(=O)Nc1nc(-c2ccccc2)c(C(=O)c2ccc(Cl)cc2)s1`?
XBP1 UPR activ: 28; CHOP inhibitor: -20; 697 NFkB inh: 8; Jurkat NFkB inh: 54*; UPR CHOP act: -3; Jurkat NFkB conf: 55*

Results for CCOC(=O)N1CCC(NC(=O)c2ccc3c(c2)N(C)C(=O)/C(=C/c2cccc(OC)c2)S3)CC1 ?
XBP1 UPR activ: -4; 697 NFkB inh: -11; Jurkat NFkB inh: 53*; UPR CHOP act: -1; Jurkat NFkB conf: 7

What do the screens show for `Nc1ccc2c(c1)C(=O)c1ccccc1-2`?
XBP1 UPR activ: 4; 697 NFkB inh: 19; Jurkat NFkB inh: -21; UPR CHOP act: 2

What do the screens show for `COc1ccc(C(=O)Nc2ccc(-c3ccc(C)o3)cc2)cc1S(=O)(=O)N1CCOCC1`?
XBP1 UPR activ: 5; CHOP inhibitor: 39; 697 NFkB inh: 15; Jurkat NFkB inh: 59*; UPR CHOP act: 7; Jurkat NFkB conf: 12

What do the screens show for `CC(=O)/C(C#N)=C1\NC(=O)C(Cc2ccc(F)cc2)S1` (centres undefined)?
XBP1 UPR activ: -1; CHOP inhibitor: 3; 697 NFkB inh: -41; Jurkat NFkB inh: -9; UPR CHOP act: 0

What do the screens show for `COc1ccc(Cc2nc3ccc(C(=O)NCC4COCCO4)cc3o2)cc1OC` (centres undefined)?
XBP1 UPR activ: 1; 697 NFkB inh: -8; Jurkat NFkB inh: 11; UPR CHOP act: 3

Results for CCN(CC)c1ccc(NC2CC(=O)N(CCc3ccc(OC)cc3)C2=O)cc1 (centres undefined) ?
XBP1 UPR activ: 2; CHOP inhibitor: 53; 697 NFkB inh: 13; Jurkat NFkB inh: 27; UPR CHOP act: 2

Results for Cc1ccc(C(=O)c2cc([N+](=O)[O-])ccc2N2CCOCC2)cc1C ?
XBP1 UPR activ: 2; CHOP inhibitor: 3; 697 NFkB inh: -75; Jurkat NFkB inh: 66*; UPR CHOP act: 0; Jurkat NFkB conf: 51*

How did COc1cc(/C=C(\C#N)c2nc3ccccc3[nH]2)cc(Br)c1OCc1ccccc1 do in these assays?
XBP1 UPR activ: 8; CHOP inhibitor: 46; 697 NFkB inh: -8; Jurkat NFkB inh: 17; UPR CHOP act: 10

Results for COc1cc(CC(=O)Nc2ccc(S(=O)(=O)NC3=NCCCCC3)cc2)cc(OC)c1OC ?
XBP1 UPR activ: -2; CHOP inhibitor: -2; 697 NFkB inh: -7; Jurkat NFkB inh: 10; UPR CHOP act: 0

Screening results: PubChem BioAssay, several laboratories
